Sampled rows, rich in hits. Any-hit rate of the full collection: about 4.9%.
NF-kB neuron act: activators of NF-kB expression in neurons, primary screen, cell-based, HTS; human neuronal cells, NF-kB reporter expression; hits give high values; fold change at 12.5 µM; 190,000 tested, 1.6% active; in the data active = fold change above about 3.3
STAT3 act: IL-6 driven STAT3 reporter potentiators, primary screen, U3A cells, luciferase, luminescence, MLSCN library; 190,000 tested, 0.91% active; activation (% of control), % at 5.6 µM; AID 871, 2007; IL-6 STAT3-luciferase reporter; 100% = signal with IL-6 EC80 alone;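 active = activation above the screen-wide mean of compound activation plus 3 SD, cut at about 130% in these data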
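Material: STAT3-luciferase reporter U3A cells. Controls: IL-6-treated wells, 100% activation. Read-out: % activation versus median of IL-6-stimulated wells. Probe or stimulus: IL-6 stimulus at 33 ng/mL final. Timing: compound 1 h, then IL-6 6 h at 37 °C. Signal: reporter luminescence signal.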
STAT3 inh-1: IL-6 driven STAT3 reporter inhibitors, primary screen, U3A cells, luciferase, luminescence, MLSCN library | IL-6 STAT3-luciferase reporter; host cell line lacks STAT1 | inhibition, % at 5.5 µM | 190,000 tested, 0.89% active;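 active = inhibition above the mean inhibition across all screened compounds plus 3 SD, cut at about 44% in these data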
STAT1 inh: STAT1 signaling inhibitors, primary screen, cell-based, HTS, luciferase reporter; NIH 3T3 STAT1-luciferase reporter, IFN-gamma, luminescence; inhibition, % at 5.5 µM; 200,000 tested, 0.35% active;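 active = inhibition above a set limit, the mean inhibition across all tested compounds plus 3 SD, cut at about 34% in these data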
APP 5'UTR act: activators of APP 5'UTR luciferase reporter, primary screen, SH-SY5Y cells; SH-SY5Y APP 5'UTR luciferase reporter, luminescence; zero percent = DMSO vehicle wells; activation, % at 2 µM; 190,000 tested, 1% active;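 active = activation above a set limit, based on mean plus 3 SD of controls, cut at about 140% in these data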
STAT1 act: STAT1 signaling activators, primary screen, cell-based, HTS, luciferase reporter | 200,000 tested, 2.6% active | NIH 3T3 STAT1-luciferase reporter, IFN-gamma, luminescence; 100% = IFN-gamma alone, no compound | activation (% of control), % at 5.5 µM;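 active = activation above the screen-wide mean activation plus 3 SD, cut at about 130% in these data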
STAT3 inh-2: STAT3 reporter inhibitors, retest of hits, confirmation, U3A cells, luciferase, luminescence; AID 1265, 2008; 1,200 tested, 45% active; inhibition, % at 5.7 µM; shares compounds with STAT3 inh-1; IL-6 STAT3 luciferase reporter; cell line lacks STAT1;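 active = inhibition above the hit cutoff computed for the primary STAT3 screen, cut at about 44% in these data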
NFkB inh 2: NF-kB reporter inhibitors in human cells, confirmation, counter-screen for STAT3 inhibitor project, cell-based, HEK293T, luciferase, TNF-alpha stimulus | 1,200 tested, 36% active | inhibition, % at 5.7 µM | shares compounds with STAT3 inh-1 | TNF-alpha induced;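 active = inhibition above the mean of solvent-only control wells plus 3 SD, cutoff set per campaign, cut at about 13% in these data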
STAT1 inh STAT3c: STAT1 reporter inhibitors, IFN-gamma induced, confirmation, counter-screen for STAT3 inhibitor project, cell-based, NIH 3T3, luciferase luminescence; shares compounds with STAT3 inh-1; NIH 3T3 STAT1-luciferase reporter; inhibition, % at 5.7 µM; 1,200 tested, 27% active; AID 1317, 2008;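 active = inhibition above the mean plus 3 SD of solvent-only control wells, limit set per screening run, cut at about 16% in these data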
Hits are given with their value; - = inactive; . = not tested or not shown.

SMILES | NF-kB neuron act | STAT3 act | STAT3 inh-1 | STAT1 inh | APP 5'UTR act | STAT1 act | STAT3 inh-2 | NFkB inh 2 | STAT1 inh STAT3c
Cc1ccc2nc3sc(C(=O)Nc4ccc(N5CCOCC5)cc4)c(N)c3cc2c1 | - | - | - | - | - | - | . | . | .
O=C(Nc1cccc(O)c1)c1noc2c1CCCCC2 | - | - | 83 | - | - | - | 72 | 29 | -
Cc1ccc(/C=C/c2nnc(-c3cccs3)o2)cc1 | 5.2 | - | 64 | - | - | - | - | - | -
Cc1ccc2nc(NC(=O)COC(=O)c3ccco3)sc2c1 | - | - | - | - | - | - | . | . | .
O=C(COc1ccc(Br)cc1Br)NC1CCCC1 | - | - | 49 | - | - | 141 | 53 | - | -
O=C1C(=C2SCCCS2)CC/C1=C\c1ccc(F)cc1 | - | - | 115 | - | - | - | 93 | 81 | -
COc1ccc(NC(=S)Nc2ncccc2C)c(OC)c1 | - | - | 47 | - | - | - | - | - | -
CCOc1ccc(/C=N/NC(=O)c2[nH]ncc2Br)c(O)c1 | 4.4 | - | 48.4 | - | - | - | - | - | -
COc1ccc(-c2cc(C(=O)Nc3cc(C)n(Cc4ccc(Cl)cc4)n3)no2)cc1OC | - | - | 74 | - | - | - | 71 | 29 | -
CCOC(=O)c1ccc2nc(NC(=O)c3ccco3)sc2c1 | 4.6 | - | 54 | - | 277 | - | - | - | -
C=CCSc1nnc(CC(OC)OC)n1-c1ccccc1 | - | - | - | - | - | - | . | . | .
c1ccc2c(c1)[nH]c1c(N3CCCC3)ncnc12 | - | - | 46 | - | - | - | - | 18 | 23
O=C(/C=C/c1ccccc1Cl)Nc1cccc(O)c1 | 12 | - | 64 | - | 191 | - | - | 14 | 17
CCCCNc1cc(C)nc(NCc2ccccc2)n1 | - | - | 43.9 | - | - | - | - | 13.1 | 27.1
CS(=O)(=O)N1CCc2cc(-c3csc(NC(=O)Cc4ccccc4)n3)ccc21 | - | - | 53 | - | - | - | 46 | - | -
S=C(NCCc1ccccc1)Nc1cccc2cnccc12 | - | - | 68 | - | - | - | 73 | 25 | 23
C=CCOC(=O)C1=C[C@H](C2CC2)[C@@H](CCCO)[C@H](OCC)O1 | - | . | . | - | - | - | . | . | .
CC(NS(=O)(=O)c1cccc(Cl)c1)C(=O)Nc1ccc(-c2nc3ccccc3s2)cc1 (stereo not drawn) | - | - | - | - | - | - | . | . | .
Cn1nc(CC(=O)Nc2ccc3c(c2)OCCO3)c2ccccc2c1=O | - | - | 83 | - | - | - | 78 | 34 | 28
Cc1cccc(C(=O)NCC(=O)OCC(=O)c2cc(C)n(CC3CCCO3)c2C)c1 (stereo not drawn) | - | - | - | - | - | - | . | . | .
O=C(CCNC(=O)c1ccccc1Cl)Nc1nc(-c2ccccc2Cl)cs1 | - | - | - | - | - | - | . | . | .
O=C(Oc1cccc(NC2=NS(=O)(=O)c3ccccc32)c1)c1cccnc1 | - | - | - | - | - | - | . | . | .
N#Cc1ccc(OCC(=O)N/N=C(\CCC(=O)O)c2cccs2)cc1 | - | - | - | - | - | - | . | . | .
Cc1ccccc1Nc1nc(N)c2ccccc2n1 | 8.9 | - | 61 | - | 144 | - | - | - | -

Screens (PubChem)
